Data set [1] is described as follows: Apparent permeability of the compound across phospholipid vesicle-based barrier. Type of data set: physicochemical. The note with it: not told. In a few lines: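 Phospholipid vesicle-based barrier from egg phosphatidylcholine liposomes (6% w/v in phosphate buffer with 10% v/v ethanol), extruded onto 0.65 µm mixed cellulose ester filter inserts (0.33 cm²). Donor: compound in pH 7.4 phosphate buffer; acceptor: same buffer. Room temperature, no agitation, 12–24 h, inserts moved to fresh buffer. UV-absorbance read-out; Papp from steady-state flux under sink conditions; at least triplicate, mean ± SD.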

In data set [2] the test system is Brain. The data set is described as follows: Inhibition of glutamate-induced [45Ca2+] uptake in synaptosomes in rat brain cortex after 5 mins by scintillation counting. The data set is classed as functional, subcellular. In a few lines:
(§1)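 Synaptosomal P2 fraction from brain cortex of 8–11-day-old rats, suspended in buffer A (132 mM NaCl, 5 mM KCl, 5 mM HEPES, pH 7.4) and kept at 0 °C. Glutamate-stimulated 45Ca2+ uptake with test compound, 5 min at 37 °C. Stopped by GF/B filtration, three washes with cold buffer B (145 mM KCl, 10 mM Tris, 5 mM Trilon B), scintillation counting. Initial screen at 100 µM; concentration dependence followed when inhibition reached 50% or more. MK-801 positive control.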

Data set [3] deals with Brain. The data set is described as follows: Inhibition of glutamate-induced [45Ca2+] uptake in synaptosomes in rat brain cortex assessed as biological activity coefficients (K43/21) after 5 mins by scintillation counting relative to control. On the set-up: concentration or dose not given beside the values. Type of data set: functional, subcellular. The method in brief: as §1

Data set [4] is described as follows: Partition coefficient, log D of the compound in n-octanol-buffer at pH 7.4 by isothermal saturation method. The data set is classed as physicochemical. In a few lines:
(§2)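 Isothermal saturation method at 25 °C, partitioning between n-octanol or n-hexane and phosphate buffer pH 7.4 (KH2PO4, Na2HPO4, NaCl, NaN3). Compound concentrations measured spectrophotometrically against calibration curves; coefficient taken as the ratio of concentration in the organic phase to that in buffer.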

Data set [5] in a line: Partition coefficient, log D of the compound in hexane-buffer at pH 7.4 by isothermal saturation method. Type of data set: physicochemical. The method in brief:
as §2

Broadly, the Papp is a coefficient for how fast a substance crosses the barrier. In general, IC50 refers to the concentration that inhibits the measured activity by half. In general, logD refers to lipophilicity at a set pH, counting ionised and neutral species. For the compound `Cc1ccc(NC2=NCCC3(CCCCC3)S2)cc1`, the Papp in data set [1] worked out at 5.67 ×10⁻⁶ cm/s. Moreover, the IC50 in the data set with Brain [2] came out at 31.6 µM. The Activity in the data set on Brain [3] was determined as 20.4%. The figures for the logD in data set [4] and in data set [5] were 1.56 and 1.48, respectively.

On to `O=C(NC1=NCCC2(CCCCC2)S1)c1ccccc1`, for which, in data set [1], the Papp is 3.18 ×10⁻⁶ cm/s. The Activity in the data set on Brain [3] came to 78.1%. In addition, the logD in data set [4] came to 1.55; in data set [5], 1.51.

On to `Clc1ccc(NC2=NCCC3(CCCCC3)S2)cc1`, for which the Papp in data set [1] came to 27.8 ×10⁻⁶ cm/s. Moreover, the IC50 in the data set on Brain [2] was found to be 35.5 µM. The Activity with Brain [3] was found to be 12.7%. Also, the logD in data set [4] is 2.5; in data set [5], 1.34.

For `CNC1=NCCC2(CCCCC2)S1`, the Papp in data set [1] is 2.7 ×10⁻⁶ cm/s. Also, in the data set with Brain [3], the Activity stood at 134%. For the same compound, the logD in data set [4] was determined as 0.88; in data set [5], 0.91.

Turning to `Oc1ccc(NC2=NCCC3(CCCCC3)S2)cc1`, in data set [1], the apparent permeability (Papp) stood at 1.72 ×10⁻⁶ cm/s. In addition, the Activity in the data set with Brain [3] came out at 73.5%. In addition, in data set [4], the logD was determined as 1.96.

Consider `Fc1ccc(NC2=NCCC3(CCCCC3)S2)cc1Cl`, for which, in data set [1], the Papp is 7.36 ×10⁻⁶ cm/s. In the data set with Brain [3], the Activity turned out to be 81.5%. Moreover, the logD amounted to 2.03 in data set [4] and 0.95 in data set [5].

As for `CC(C)c1ccc(NC2=NCCC3(CCCCC3)S2)cc1`, in data set [1], the Papp was 15.7 ×10⁻⁶ cm/s. This compound also gave an IC50 with Brain [2] of 6.2 µM. Further, the Activity in the data set on Brain [3] turned out to be 0%. Also, the logD in data set [4] was 1.57; in data set [5], 1.45.

On to `CCc1ccc(NC2=NCCC3(CCCCC3)S2)cc1`, for which the apparent permeability coefficient (Papp) in data set [1] was determined as 41 ×10⁻⁶ cm/s. In addition, half-maximal inhibition with Brain [2] (IC50) was put at 11.7 µM. Further, the Activity in the data set on Brain [3] amounted to 0%. In addition, the logD in data set [4] was found to be 2.31; in data set [5] it was 1.75.

Turning to `CCNC1=NCCC2(CCCCC2)S1`, the Papp in data set [1] is 8.78 ×10⁻⁶ cm/s. Moreover, the Activity with Brain [3] worked out at 65.3%. For the same compound, the logD in data set [4] is 1.38; in data set [5], 0.72.

With `Cc1ccc(NC2=NCCC3(CCCCC3)S2)cc1Cl`, the Papp in data set [1] is 23.9 ×10⁻⁶ cm/s. Also, the IC50 in the data set with Brain [2] turned out to be 89.1 µM. For the same compound, the Activity with Brain [3] stood at 45.9%. In addition, the logD in data set [4] turned out to be 2.44; in data set [5], 0.91.

For `CC(=O)c1ccc(NC2=NCCC3(CCCCC3)S2)cc1`, in data set [1], the Papp stood at 2.55 ×10⁻⁶ cm/s. The compound also came in with an IC50 in the data set on Brain [2] of 81.3 µM. Moreover, the Activity in the data set on Brain [3] worked out at 45.1%. Moreover, the figures for the logD in data set [4] and in data set [5] were 1.97 and 1.88, respectively.

Take `Nc1ccc(NC2=NCCC3(CCCCC3)S2)cc1`: the Papp in data set [1] came out at 2.04 ×10⁻⁶ cm/s. Besides, in the data set with Brain [3], the Activity is 115%. The logD is 1.88 in data set [4] and -0.52 in data set [5].

For `Cc1cccc(C(C)C)c1NC1=NCCC2(CCCCC2)S1`, the Papp in data set [1] worked out at 9.04 ×10⁻⁶ cm/s. Moreover, the IC50 in the data set on Brain [2] was 20.9 µM. Besides, the Activity in the data set with Brain [3] came out at 5.4%. Besides, the logD in data set [4] came to 2.36; in data set [5], 1.5.

As to `NC1=NCCC2(CCCCC2)S1`, the Papp in data set [1] was found to be 7.33 ×10⁻⁶ cm/s. In addition, in the data set on Brain [3], the Activity was 91.4%. Further, the logD in data set [4] is 1.57; in data set [5], 1.22.

In the case of `FC(F)(F)c1ccc(NC2=NCCC3(CCCCC3)S2)cc1`, the Papp in data set [1] came out at 3.06 ×10⁻⁶ cm/s. Also, the IC50 in the data set on Brain [2] was 77.6 µM. The Activity in the data set with Brain [3] was found to be 42.1%. In addition, the results for the logD in data set [4] and in data set [5] were 2.18 and 1.31, respectively.

With `COc1ccc(NC2=NCCC3(CCCCC3)S2)cc1`, the Papp in data set [1] is 1.11 ×10⁻⁶ cm/s. In the data set on Brain [2], this compound showed an IC50 of 85.1 µM. Further, the Activity with Brain [3] amounted to 45.7%. Moreover, the logD came to 0.8 in data set [4] and 1.45 in data set [5].

For `CC(=O)c1cccc(NC2=NCCC3(CCCCC3)S2)c1`, in data set [1], the Papp stood at 74.7 ×10⁻⁶ cm/s. In the data set with Brain [3], the Activity was 67.3%. Besides, the logD in data set [4] was 2.37; in data set [5], 1.31.

On to `Clc1ccc(NC2=NCCC3(CCCCC3)S2)cc1Cl`, for which the Papp in data set [1] came out at 3.1 ×10⁻⁶ cm/s. In addition, the Activity in the data set with Brain [3] was 76.9%. Also, the figures for the logD in data set [4] and in data set [5] were 2.45 and 1.24, respectively.

Turning to `c1ccc(NC2=NCCC3(CCCCC3)S2)cc1`, the Papp in data set [1] came out at 1.81 ×10⁻⁶ cm/s. This compound displayed an IC50 with Brain [2] of 63.1 µM. In addition, the Activity with Brain [3] came to 33.2%. The values for the logD in data set [4] and in data set [5] were 1.02 and 1.69, respectively.

As for `Cc1cc(C)c(NC2=NCCC3(CCCCC3)S2)c(C)c1`, the Papp in data set [1] was found to be 11.3 ×10⁻⁶ cm/s. In the data set on Brain [2], the IC50 came to 9.3 µM. Moreover, the Activity in the data set with Brain [3] turned out to be 2.6%. For the same compound, the logD in data set [4] was found to be 2.05; in data set [5], 1.48.

For `Brc1ccc(NC2=NCCC3(CCCCC3)S2)cc1`, in data set [1], the Papp was 90.3 ×10⁻⁶ cm/s. The Activity in the data set with Brain [3] worked out at 56.5%. Further, the logD in data set [4] was found to be 2.53; in data set [5] it was 1.36.

Regarding `CCc1cccc(CC)c1NC1=NCCC2(CCCCC2)S1`, the Papp in data set [1] was 21.6 ×10⁻⁶ cm/s. Further, in the data set with Brain [2], the IC50 turned out to be 7.9 µM. Further, in the data set on Brain [3], the Activity was 3.5%. Besides, the logD in data set [4] came to 1.88; in data set [5], 1.28.

Values taken from ChEMBL document CHEMBL3232936, “Synthesis, biological activity, distribution and membrane permeability of novel spiro-thiazines as potent neuroprotectors” (Eur J Med Chem, 2014).
